This is an account of results in PMC4062594 (Nature chemical biology, 2014).

“Also recorded” adds a separate entry of the source.

One experiment concerns the target T1, PTP1B (Homo sapiens, UniProt P18031).
T1 sequence (P18031 1-435): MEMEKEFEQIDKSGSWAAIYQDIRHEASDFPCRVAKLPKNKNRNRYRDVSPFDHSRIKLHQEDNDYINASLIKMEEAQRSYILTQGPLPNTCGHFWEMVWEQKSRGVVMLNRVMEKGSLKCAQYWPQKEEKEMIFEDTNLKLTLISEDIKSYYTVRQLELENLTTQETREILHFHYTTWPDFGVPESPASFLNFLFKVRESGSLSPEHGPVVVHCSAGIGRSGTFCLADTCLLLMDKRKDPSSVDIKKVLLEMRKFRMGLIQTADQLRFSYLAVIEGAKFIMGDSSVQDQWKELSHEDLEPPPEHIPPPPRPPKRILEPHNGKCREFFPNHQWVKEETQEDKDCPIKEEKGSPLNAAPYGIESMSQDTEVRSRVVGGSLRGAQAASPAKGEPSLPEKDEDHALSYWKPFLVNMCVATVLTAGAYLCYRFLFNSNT
Kind of experiment: PTP assay with DiFMUP, MSI-1459 versus MSI-1436. It counts as biochemical. As to conditions: DiFMUP 10 uM, compound 0-10 μM.

The target in experiment [1] is T2, PTP1B in tumor lysates from NDL2 mice (Mus musculus, UniProt P35821).
T2 sequence (P35821 1-432): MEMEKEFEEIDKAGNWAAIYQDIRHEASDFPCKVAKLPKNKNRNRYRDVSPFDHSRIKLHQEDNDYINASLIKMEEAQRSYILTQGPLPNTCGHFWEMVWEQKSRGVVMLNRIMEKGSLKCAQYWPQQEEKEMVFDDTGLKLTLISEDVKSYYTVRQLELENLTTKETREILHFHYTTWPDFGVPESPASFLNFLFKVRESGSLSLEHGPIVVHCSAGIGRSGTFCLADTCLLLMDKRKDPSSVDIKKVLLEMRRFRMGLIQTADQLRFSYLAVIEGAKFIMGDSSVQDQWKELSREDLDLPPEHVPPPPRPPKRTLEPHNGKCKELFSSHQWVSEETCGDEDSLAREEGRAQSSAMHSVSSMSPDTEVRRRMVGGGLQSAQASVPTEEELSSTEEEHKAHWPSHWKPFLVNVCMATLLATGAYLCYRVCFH
Kind of experiment: Binding assay with bead-immobilized compound in tumor lysates. The following applies: confirmed by immunoblotting. The method in brief: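 Test compound was coupled through its primary amine to NHS-activated magnetic beads (1 mM, 100 mM triethylamine, 8 h, 4°C), and free NHS groups were blocked with 0.8 M aminoethanol. Beads were incubated with 0–1 mg NDL2 tumour lysate protein and washed. Bound protein was eluted by heat in SDS sample buffer, run on 10% SDS-PAGE and identified by immunoblotting. Beads carrying a related amine compound served as negative control.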
On the technique in general: Immunoblotting shows a protein as a band on a membrane.

Take “3β-spermine, 5α, cholenic acid methyl ester [MSI-1459]”: the “inhibition of PTP1B” value against PTP1B is on record as “does not inhibit PTP1B; also recorded: poor inhibitory potency”. For the same substance, the “retention of 50 kDa band (PTP1B) by compound beads” value in experiment [1] is given as “not bound”.
